The values below come from ChEMBL document CHEMBL1155812, “Functionalized pyrrolidine inhibitors of human type II alpha-mannosidases as anti-cancer agents: optimizing the fit to the active site” (Bioorg Med Chem, 2008).

Molecules are shown by their SMILES. Active and inactive are the calls of the source. The calls are words filed in the database; no cut-off is given here.

Data set [1] has as its system LNZ308. Briefly: (§1) Growth inhibition of human LNZ308 cells after 24 hrs by MTT assay. The data set is classed as functional, cell-based. In short, it runs like this: (§2)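 Cells seeded 2 days before in the same medium (glioblastoma lines in DMEM 4.5 g/l glucose, 5% FCS; HCEC with 10% FCS), then exposed to increasing concentrations for 24 h. MTT (5 mg/ml in PBS) was added without medium change for 2 h at 37 °C. Formazan was dissolved in isopropanol-HCl and read at 540 nm. Growth inhibition is the ratio of MTT reduction, treated to untreated. Triplicate wells.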
A general note: Tetrazolium assays rely on reduction of a dye to a coloured formazan, in cell work by metabolically active cells.

Data set [2] can be described thus: Inhibition of jack bean alpha-mannosidase. More on the design: species or system Canavalia ensiformis. The gist of the method: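 Jack bean enzyme (0.01–0.5 U/mL) preincubated 5 min at 20 °C with inhibitor, then reacted 20 min at 37 °C with increasing 4-nitrophenyl-α-D-mannopyranoside at pH 5.5. Stopped with 0.2 M borate pH 9.8; 4-nitrophenolate read at 410 nm. IC50 found graphically, or Ki and inhibition type from Lineweaver–Burk plots.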

In the next data set the test system is LN-18. The data set is described as follows: (§3) Growth inhibition of human LN18 cells after 24 hrs by MTT assay. The class given is functional, cell-based. The gist of the method: as §2
Data set [3] addresses T1, Lysosomal alpha-mannosidase (Homo sapiens, UniProt O00754).
T1 sequence (O00754 whole entry): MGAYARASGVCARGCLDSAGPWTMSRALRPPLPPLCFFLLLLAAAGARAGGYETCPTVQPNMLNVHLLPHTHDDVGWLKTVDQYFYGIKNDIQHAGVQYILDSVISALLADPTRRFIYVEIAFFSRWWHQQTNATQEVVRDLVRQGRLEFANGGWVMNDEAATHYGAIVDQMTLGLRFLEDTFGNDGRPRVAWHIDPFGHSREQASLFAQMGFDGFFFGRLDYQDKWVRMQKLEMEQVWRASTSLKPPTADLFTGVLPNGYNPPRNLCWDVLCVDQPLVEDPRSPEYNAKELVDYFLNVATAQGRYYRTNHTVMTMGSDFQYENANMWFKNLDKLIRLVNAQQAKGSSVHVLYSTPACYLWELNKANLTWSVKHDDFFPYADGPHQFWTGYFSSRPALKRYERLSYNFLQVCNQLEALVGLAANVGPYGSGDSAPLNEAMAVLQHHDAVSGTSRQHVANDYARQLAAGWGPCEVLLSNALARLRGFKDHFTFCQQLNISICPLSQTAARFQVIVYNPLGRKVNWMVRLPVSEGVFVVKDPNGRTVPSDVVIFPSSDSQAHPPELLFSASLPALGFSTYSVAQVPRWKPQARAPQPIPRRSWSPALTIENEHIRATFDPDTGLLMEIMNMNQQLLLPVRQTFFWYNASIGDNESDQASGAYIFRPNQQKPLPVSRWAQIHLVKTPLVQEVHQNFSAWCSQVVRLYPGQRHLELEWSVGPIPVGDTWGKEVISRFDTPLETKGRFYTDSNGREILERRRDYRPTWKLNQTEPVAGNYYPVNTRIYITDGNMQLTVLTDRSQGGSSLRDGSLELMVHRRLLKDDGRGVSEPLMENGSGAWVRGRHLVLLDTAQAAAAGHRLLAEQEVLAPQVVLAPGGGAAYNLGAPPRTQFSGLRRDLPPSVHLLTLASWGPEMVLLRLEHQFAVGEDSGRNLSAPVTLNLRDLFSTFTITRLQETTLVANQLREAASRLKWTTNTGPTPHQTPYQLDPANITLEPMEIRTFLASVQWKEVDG
Briefly: Inhibition of alpha-mannosidase in human LN18 cells. The class given is cell-based. In short, it runs like this: (§4)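 Cell layers extracted in pH 5.0 phosphate buffer with 0.1% Triton X-100. Extracts were preincubated with increasing inhibitor concentrations (30 min, 37 °C), then given 4-methylumbelliferyl-α-D-mannopyranoside (150 µM final). Fluorescence increase (ex 360/em 460 nm) followed for 30 min at 37 °C. KM was determined first; IC50 and Ki were derived graphically. Swainsonine served as reference.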

Data set [4] has as its target T1, Lysosomal alpha-mannosidase. The data set is described as follows: Inhibition of alpha-mannosidase in human LNZ308 cells. The data set is classed as cell-based. In short, it runs like this:
as §4

The nature of data set [5]: Growth inhibition of human HCEC after 24 hrs by MTT assay. The data set is classed as cell-based. Particulars: for Activity: human, hcec. The gist of the method: as §2
Data set [6] addresses T1, Lysosomal alpha-mannosidase. The data set is described as follows: Inhibition of alpha-mannosidase in human HCEC. The class given is cell-based. In short, it runs like this: as §4
Data set [7] can be described thus: Inhibition of drosophila golgi alpha-mannosidase 2. In short, it runs like this:
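It was preincubated 30 min at 20 °C with inhibitor added in DMSO, then given p-nitrophenyl α-mannopyranoside, all at 10% final DMSO and 20 °C. Timed aliquots were stopped with equal-volume 0.5 M sodium carbonate and read at A405. Ki was fitted by nonlinear regression on the linear portion of the time course.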

Data set [8] in a line: as §1. The class given is functional, cell-based. Particulars: LNZ308, 24 h. The gist of the method:
as §2

In a further data set the test system is HCEC. The data set is described as follows: Decrease in incorporation of [3H]Mann into TCA-precipitable high molecular weight cellular molecule in human HCEC at 200 uM after 6 hrs. The data set is classed as functional, cell-based. In short, it runs like this:
(§5)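 Cells given 200 µM inhibitor together with [2,3,4,5-3H]-L-Leu or [2,6-3H]-D-Mann (0.4 µCi/ml final). LNZ308 were seeded 10 h before a 14 h exposure; HCEC were exposed for 6 h. Incorporation measured by 10% TCA precipitation, solubilization in 0.1 N NaOH and beta counting. The Mann/Leu ratio of decrease, treated vs. control, was calculated. Triplicate wells, means ± SD.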

The test system of data set [9] is LNZ308. Briefly: Decrease in incorporation of [3H]Mann into TCA-precipitable high molecular weight cellular molecule in human LNZ308 cells at 200 uM after 14 hrs. The class given is functional, cell-based. In short, it runs like this: as §5
Data set [10] is described as follows: as §3. The class given is functional, cell-based. Particulars: LN-18, 24 h. The gist of the method: as §2
Data set [11] is described as follows: Growth inhibition of melanoma cells. The class given is functional, cell-based. Particulars: Melanoma tumor cell line.
Data set [12] is described as follows: Growth inhibition of human LNZ308 cells at 300 uM after 24 hrs by MTT assay. As to conditions: LNZ308, 24 h, read-out: GI. The class given is functional. The gist of the method:
as §2

The nature of data set [13]: Growth inhibition of human HCEC at 300 uM after 24 hrs by MTT assay. Particulars: HCEC cells, read-out: GI. The data set is classed as cell-based. In short, it runs like this: as §2
The nature of data set [14]: Growth inhibition of human LN18 cells at 300 uM after 24 hrs by MTT assay. The class given is functional. As to conditions: LN-18, 24 h, read-out: GI. In short, it runs like this:
as §2

Take `CN1C(=O)[C@H](O)[C@H](O)[C@H]1CN[C@@H](CO)c1ccccc1`: the result with LNZ308 [1] and in the data set with LN-18 was inactive. Also, the inhibitory constant (Ki) in data set [2] was found to be 0.206 µM; in data set [3] it was 3.2 µM; in [4], 0.55 µM; in [6] it was 0.67 µM. In addition, the IC50 in data set [3] was found to be 2 µM; in data set [4], 0.5 µM; in data set [6], 0.5 µM. The Activity result in [5] is on record as “Not Active”.

As for `O[C@H]1[C@H]2[C@H](O)CCCN2C[C@H]1O` [TRIDOLGOSIR], the 50% inhibitory concentration (IC50) in data set [2] stood at 0.04 µM; in data set [3], 0.05 µM; in data set [7] it was 0.04 µM; in data set [4] it was 0.02 µM; in data set [6], 0.01 µM. The figures for the Ki in data set [2] and in data set [7] were 0.155 µM and 0.02 µM, respectively.

As for `CN1C(=O)[C@H](O)[C@H](O)[C@H]1CN[C@@H](COC(=O)c1ccc(Br)cc1)c1ccccc1`, the half-inhibitory concentration (IC50) came out at 175 µM in data set [8]; 145 µM in [10]; 75 µM in [3]; 7.5 µM in data set [4]; 100 µM in [5] (Homo sapiens, HCEC); 0.75 µM in data set [6]. Besides, the result in the data set with HCEC and in the data set on LNZ308 [9] was Active.

Turning to `O=C(OC[C@H](NC[C@H]1NC[C@H](O)[C@@H]1O)c1ccccc1)c1ccc(Br)cc1`, the IC50 stood at 200 µM in [3], 125 µM in [11], 75 µM in [4] and 75 µM in data set [6].

Turning to `OC[C@H](NC[C@H]1NC[C@H](O)[C@@H]1O)c1ccccc1`, the IC50 in data set [3] is 50 µM; in data set [7], 80 µM; in data set [4] it was 50 µM; in data set [6], 25 µM. Besides, the Ki in [3] was 32.5 µM; in data set [7], 67 µM; in data set [4], 41.5 µM; in data set [6], 23.3 µM.

With `O=C1N[C@H](CN[C@@H](CO)c2ccccc2)[C@@H](O)[C@H]1O`, the result in the data set on LNZ308 [1] and in the data set on LN-18 was inactive. The Ki in [2] stood at 4 µM. The values for the IC50 in data set [3], in data set [4] and in [6] were 350 µM, 50 µM and 75 µM, respectively. The Activity entry in data set [5] is given as “Not Active”.

With `O=C(OC[C@H](NC[C@H]1NC(=O)[C@H](O)[C@@H]1O)c1ccccc1)c1ccc(Br)cc1`, the inhibition of growth at 300 µM in data set [12] stood at 51%; in data set [14] it was 59%. The inhibition at 24 h, 300 µM in data set [13] was determined as 85%. Besides, the half-inhibitory concentration (IC50) is 750 µM in data set [3], 150 µM in [4] and 75 µM in data set [6].

For orientation: Ki means the dissociation constant of the complex between target and ligand, obtained from inhibition or displacement. A higher Ki goes with lower affinity. As a reminder, the IC50 is the concentration that inhibits the measured activity by half. Lower therefore signals inhibition by little substance.
